From ChEMBL document CHEMBL4251637, “Picolyl amides of betulinic acid as antitumor agents causing tumor cell apoptosis” (Eur J Med Chem, 2018)
Calls of active or inactive are those of the source. No cut-off for these calls is given here.

How the values were obtained:
[1] = Therapeutic index, ratio of IC50 for human BJ cells to IC50 for human G361 cells; assay type: toxicity; conditions: BJ cells versus G361 cells, read-out: Ratio IC50
Outline: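 Therapeutic index is IC50 in normal BJ fibroblasts divided by IC50 in G-361 melanoma cells. Both IC50 values come from the 72 h cytotoxicity test, with cells grown in DMEM with 10% FBS, 2 mM L-glutamine and antibiotics at 37 °C, 5% CO2.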

[2] = test system: CCRF-CEM; test: Cytotoxicity against human CEM cells after 72 hrs by calcein-AM dye based fluorescence assay; assay type: functional, cell-based
Outline: (§1)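 Cells from ATCC, grown in DMEM with 10% fetal bovine serum, 2 mM L-glutamine and 1% penicillin-streptomycin at 37 °C, 5% CO2, humidified, and passaged by trypsinization two or three times weekly. Compound exposure lasted 72 h and the read-out was IC50 (µM).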

[3] = test system: MCF7; test: Cytotoxicity against human MCF7 cells after 72 hrs by calcein-AM dye based fluorescence assay; assay type: functional, cell-based; conditions: MCF7, 72 h; outline: as §1
[4] = test system: HeLa; test: Cytotoxicity against human HeLa cells after 72 hrs by calcein-AM dye based fluorescence assay; assay type: functional, cell-based; outline: as §1
[5] = test system: G-361; test: Cytotoxicity against human G361 cells after 72 hrs by calcein-AM dye based fluorescence assay; assay type: functional, cell-based; conditions: G-361, 72 h; outline: as §1
[6] = test system: BJ; test: Cytotoxicity against human BJ cells after 72 hrs by calcein-AM dye based fluorescence assay; assay type: cell-based; outline: as §1
[7] = test system: G-361; test: Induction of apoptosis in human G361 cells assessed as effect on Mcl1 expression level at 0.5 to 25 uM after 24 hrs by Western blot analysis; assay type: functional, cell-based
Outline: (§2)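 G-361 cells seeded in 100-mm dishes at 1.5 × 10⁶ cells/mL and stabilized 24 h, then treated 24 h with 0.5–25 µM; DMSO vehicle controls. Lysed in RIPA buffer pH 7.4 and protein measured by Bradford. Run on 10% or 12% SDS-PAGE, blotted to nitrocellulose, probed overnight with primary antibodies, then HRP secondary and chemiluminescence. β-actin loading control, compared with untreated cells; three repeats.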

[8] = test system: G-361; test: Induction of apoptosis in human G361 cells assessed as increase in cleaved caspase-7 expression at 0.5 to 25 uM after 24 hrs by Western blot analysis; assay type: functional, cell-based; outline: as §2
[9] = target: Mitogen-activated protein kinase; ERK1/ERK2 (Homo sapiens) (UniProt P27361+P28482); test: Inhibition of ERK1/2 phosphorylation at Thr202/Tyr204 in human G361 cells at 12.5 to 25 uM after 24 hrs by Western blotting analysis relative to control; assay type: cell-based; outline: as §2
Chain of Mitogen-activated protein kinase; ERK1/ERK2 (Homo sapiens) (P27361 whole entry, looked up): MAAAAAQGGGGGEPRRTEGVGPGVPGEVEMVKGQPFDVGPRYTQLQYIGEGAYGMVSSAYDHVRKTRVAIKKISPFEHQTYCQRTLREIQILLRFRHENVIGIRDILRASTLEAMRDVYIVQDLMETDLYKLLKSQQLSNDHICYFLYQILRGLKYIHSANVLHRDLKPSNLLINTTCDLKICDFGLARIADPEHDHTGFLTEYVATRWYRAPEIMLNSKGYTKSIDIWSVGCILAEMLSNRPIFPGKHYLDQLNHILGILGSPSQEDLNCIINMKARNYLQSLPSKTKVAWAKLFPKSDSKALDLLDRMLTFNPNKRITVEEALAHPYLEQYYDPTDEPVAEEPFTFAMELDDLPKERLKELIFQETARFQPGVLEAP
Chain of Mitogen-activated protein kinase; ERK1/ERK2 (Homo sapiens) (P28482 whole entry, looked up): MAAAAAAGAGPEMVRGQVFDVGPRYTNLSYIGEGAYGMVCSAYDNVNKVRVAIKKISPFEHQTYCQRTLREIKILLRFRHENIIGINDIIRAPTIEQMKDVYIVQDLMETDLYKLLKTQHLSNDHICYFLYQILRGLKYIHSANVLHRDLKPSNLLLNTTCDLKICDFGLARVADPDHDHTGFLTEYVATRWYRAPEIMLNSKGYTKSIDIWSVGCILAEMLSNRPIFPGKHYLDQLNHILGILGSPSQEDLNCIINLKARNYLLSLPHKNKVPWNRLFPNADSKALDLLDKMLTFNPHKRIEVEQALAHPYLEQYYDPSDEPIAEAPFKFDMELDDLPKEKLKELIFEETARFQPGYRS

[10] = test system: G-361; test: Induction of apoptosis in human G361 cells assessed as effect on p53 protein expression level at 0.5 to 25 uM after 24 hrs by Western blot analysis; assay type: functional, cell-based; outline: as §2
[11] = test system: G-361; test: Cell cycle arrest in human G361 cells assessed as increase in accumulation at sub-G1 phase at 0.5 to 25 uM after 24 hrs by propidium iodide staining-based flow cytometry; assay type: functional
Outline: (§3)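 G-361 melanoma cells grown in DMEM with 10% FBS, 2 mM L-glutamine and penicillin-streptomycin at 37 °C, 5% CO2. Cells were seeded and left 24 h, then treated with 0.5, 2.5, 12.5 or 25 µM for 24 h. Trypsinized cells were fixed and stained with 0.1% Triton X-100, 0.2 mg/mL RNase A and 10 µg/mL propidium iodide in PBS. DNA content was read by flow cytometry and phases quantified from histograms; three repeats.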

[12] = test system: G-361; test: Induction of apoptosis in human G361 cells assessed as increase in cleaved PARP expression at 0.5 to 25 uM after 24 hrs by Western blot analysis; assay type: functional, cell-based; outline: as §2
[13] = test system: G-361; test: Induction of apoptosis in human G361 cells assessed as downregulation of phosphorylated Rb expression at 12.5 to 25 uM after 24 hrs by Western blot analysis; assay type: functional, cell-based; outline: as §2
[14] = test system: G-361; test: Induction of apoptosis in human G361 cells assessed as increase in caspase-3/7 activity using Ac-DEVD-AMC as substrate at 25 uM after 24 hrs by fluorescence assay relative to control; assay type: functional
Outline: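 Treated G-361 cells (0.5–25 µM, 24 h) were extracted on ice in CHAPS/HEPES buffer pH 7.4 with protease inhibitors, and lysates equalized by Bradford protein. Incubated 1 h with Ac-DEVD-AMC in PIPES/DTT buffer pH 7.3; Ac-DEVD-CHO lysates served as negative control. Fluorescence read at 346/442 nm and expressed as fold over untreated control. Three experiments in triplicate; one-way ANOVA.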

[15] = test system: G-361; test: Cell cycle arrest in human G361 cells assessed as increase in accumulation at G0/G1 phase at 0.5 to 25 uM after 24 hrs by propidium iodide staining-based flow cytometry; assay type: functional; outline: as §3
[16] = test system: G-361; test: Cell cycle arrest in human G361 cells assessed as reduction in accumulation at G2/M phase at 0.5 to 25 uM after 24 hrs by propidium iodide staining-based flow cytometry; assay type: functional; outline: as §3
[17] = test system: G-361; test: Effect on total p44/42 level in human G361 cells at 0.5 to 25 uM after 24 hrs by Western blot analysis; assay type: cell-based; conditions: g-361, 24 h; outline: as §2
[18] = test system: G-361; test: Induction of apoptosis in human G361 cells assessed as effect on Bcl2 expression level at 0.5 to 25 uM after 24 hrs by Western blot analysis; assay type: functional, cell-based; outline: as §2
[19] = test system: G-361; test: Induction of apoptosis in human G361 cells assessed as downregulation of total Rb expression at 12.5 to 25 uM after 24 hrs by Western blot analysis; assay type: functional, cell-based; outline: as §2

Row | inhibition [9] | SMILES | selectivity ratio [1] | IC50 [2] | IC50 [3] | IC50 [4] | IC50 [5] | IC50 [6] | Activity [7] | Activity [8] | Activity [10] | Activity [11] | Activity [12] | Activity [13] | fold change (FC) [14] | Activity [15] | Activity [16] | Activity [17] | Activity [18] | Activity [19] | Activity [14]
1 | – | C=C(C)[C@@H]1CC[C@]2(C(=O)NCc3ccccn3)CC[C@]3(C)[C@H](CC[C@@H]4[C@@]5(C)CC[C@H](O)C(C)(C)[C@@H]5CC[C@]43C)[C@@H]12 | 1 | 18.6 µM | 27 µM | 14.7 µM | 16.4 µM | 15.8 µM | – | – | – | – | – | – | – | – | – | – | – | – | –
2 | Active | C=C(C)[C@@H]1CC[C@]2(C(=O)O)CC[C@]3(C)[C@H](CC[C@@H]4[C@@]5(C)CC[C@H](OC(=O)CCC(=O)NCc6ccccn6)C(C)(C)[C@@H]5CC[C@]43C)[C@@H]12 | 19.3 | 6.9 µM | 2.2 µM | 2.3 µM | 2.4 µM | 46.2 µM | inactive | Active | inactive | Active | Active | Active | <=18 | Active | Active | Non-Toxic | inactive | Active | –
3 | – | C=C(C)[C@@H]1CC[C@]2(C(=O)O)CC[C@]3(C)[C@H](CC[C@@H]4[C@@]5(C)CC[C@H](OC(=O)CCC(=O)NCc6ccncc6)C(C)(C)[C@@H]5CC[C@]43C)[C@@H]12 | – | 22.6 µM | > 50 µM | 40.9 µM | 32.1 µM | > 50 µM | – | – | – | inactive | – | – | – | inactive | inactive | – | – | – | inactive
4 | Active | C=C(C)[C@@H]1CC[C@]2(C(=O)O)CC[C@]3(C)[C@H](CC[C@@H]4[C@@]5(C)CC[C@H](OC(=O)CCC(=O)NCc6cccnc6)C(C)(C)[C@@H]5CC[C@]43C)[C@@H]12 | 100 | 6.5 µM | 1.4 µM | 2.4 µM | 0.5 µM | 50 µM | inactive | Active | inactive | Active | Active | Active | 12 | Active | Active | Non-Toxic | inactive | Active | –
5 | – | C=C(C)[C@@H]1CC[C@]2(C(=O)NCc3cccnc3)CC[C@]3(C)[C@H](CC[C@@H]4[C@@]5(C)CC[C@H](O)C(C)(C)[C@@H]5CC[C@]43C)[C@@H]12 | 1 | 25.3 µM | 38.7 µM | 23.6 µM | 18.1 µM | 17.5 µM | – | – | – | – | – | – | – | – | – | – | – | – | –
6 | – | C=C(C)[C@@H]1CC[C@]2(C(=O)NCc3ccncc3)CC[C@]3(C)[C@H](CC[C@@H]4[C@@]5(C)CC[C@H](O)C(C)(C)[C@@H]5CC[C@]43C)[C@@H]12 | 1 | 18.6 µM | 21.1 µM | 14.8 µM | 11.6 µM | 11.2 µM | – | – | – | – | – | – | – | – | – | – | – | – | –
